Measured values reported in ChEMBL document CHEMBL1126902, “Synthesis, chemical reactivity, and antitumor evaluation of congeners of carmethizole hydrochloride, an experimental "acylated vinylogous carbinolamine" tumor inhibitor” (J Med Chem, 1993).

Tests used:
[1] = system: P388; test: Percent increase in life span of dying mice tested in vivo at 23.5 mg/kg against ip implanted P388 Leukemia in mice; type: functional; conditions: Mus musculus, route intraperitoneal
How it was run: (§1)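 Portage-CD2F1 female mice inoculated ip with ascitic fluid carrying ca. 5.2×10^6 P388 leukemia cells. Drug given ip daily on days 1-5, starting 24 h after inoculation, dosed by average body weight. %ILS is from the median day of death of dying mice versus controls.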

[2] = Percent increase in life span of dying mice tested in vivo at 94 mg/kg against ip implanted LOX amelanotic melanoma in mice (60-day survivors); type: functional; conditions: Mus musculus, 1440 h, route intraperitoneal
How it was run: (§2)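 Nude CD2F1 female mice were implanted ip with ascitic fluid containing ca. 1.7×10^6 LOX amelanotic melanoma cells. Drug was given ip on days 1, 5 and 9, starting 24 h after implantation, and dosed by exact body weight. Solutions or suspensions were made fresh daily in saline plus Tween 80. %ILS was calculated from the median day of death of dying mice versus controls, excluding 60-day survivors.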

[3] = system: P388; test: Percent increase in life span of dying mice tested in vivo at 11.8 mg/kg against ip implanted P388 Leukemia in mice; type: functional; conditions: Mus musculus, route intraperitoneal; how it was run: as §1
[4] = Change in tumor cell population in ip implanted LOX amelanotic melanoma in mice after administration of compound at 47 mg/kg; type: functional, Mus musculus; conditions: route intraperitoneal
How it was run: (§3)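 Female CD2F1 mice were implanted ip with ascitic fluid holding ca. 1.7×10^6 LOX cells. Dosing was ip on days 1, 5 and 9, starting 24 h after implantation, by exact body weight, as a solution or suspension in saline plus Tween 80, freshly prepared daily. KE is the net log change in viable tumor cells from start to end of treatment. Bracketed KE assumes Poisson survival, with 60-day survivors tumor-free.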

[5] = system: P388; test: Change in tumor cell population in ip implanted P388 Leukemia in mice after administration of compound at 11.8 mg/kg; type: functional, Mus musculus; conditions: route intraperitoneal
How it was run: (§4)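 Female Portage-CD2F1 mice were inoculated ip with ascitic fluid holding ca. 5.2×10^6 P388 cells. Dosing was ip on days 1-5, starting 24 h after inoculation, by average body weight, as a solution or suspension in saline plus Tween 80. KE is the net log change in viable tumor cell population from start to end of the treatment period.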

[6] = system: P388; test: Change in tumor cell population in ip implanted P388 Leukemia in mice after administration of compound at 23.5 mg/kg; type: functional, Mus musculus; conditions: route intraperitoneal; how it was run: as §4
[7] = system: P388; test: Change in tumor cell population in ip implanted P388 Leukemia in mice after administration of compound at 47 mg/kg; type: functional, Mus musculus; conditions: route intraperitoneal
How it was run: (§5)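 P388 leukemia: ascitic fluid with ca. 5.2×10^6 cells inoculated ip into Portage-CD₂F₁ female mice. Drug given ip on days 1-5, starting 24 h after inoculation, dosed by average body weight. Vehicle was saline plus Tween 80, as a solution or suspension. KE = net log change in viable tumor cells from start to end of treatment.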

[8] = Percent increase in life span of dying mice tested in vivo at 188 mg/kg against ip implanted LOX amelanotic melanoma in mice (60-day survivors); type: functional; conditions: Mus musculus, 1440 h, route intraperitoneal
How it was run: (§6)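 Female CD2F1 mice implanted ip with ascitic fluid carrying ca. 1.7×10^6 LOX amelanotic melanoma cells. Drug given ip on days 1, 5 and 9, starting 24 h after implant, dosed by exact body weight; solutions or suspensions made fresh daily. %ILS is from the median day of death of dying mice versus controls, excluding 60-day survivors.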

[9] = Change in tumor cell population in ip implanted LOX amelanotic melanoma in mice after administration of compound at 23.5 mg/kg; type: functional, Mus musculus; conditions: route intraperitoneal; how it was run: as §3
[10] = system: P388; test: Percent increase in life span of dying mice tested in vivo at 94 mg/kg against ip implanted P388 Leukemia in mice; type: functional; conditions: Mus musculus, route intraperitoneal
How it was run: (§7)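 Portage-CD2F1 female mice were inoculated ip with ascitic fluid containing ca. 5.2×10^6 P388 leukemia cells. Drug was given ip daily on days 1-5, starting 24 h after inoculation, and dosed by average body weight. %ILS was calculated from the median day of death of dying mice versus controls.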

[11] = system: P388; test: Change in tumor cell population in ip implanted P388 Leukemia in mice after administration of compound at 94 mg/kg; type: functional, Mus musculus; conditions: route intraperitoneal; how it was run: as §5
[12] = Percent increase in life span of dying mice tested in vivo at 47 mg/kg against ip implanted LOX amelanotic melanoma in mice (60-day survivors); type: functional; conditions: Mus musculus, 1440 h, route intraperitoneal; how it was run: as §6
[13] = Change in tumor cell population in ip implanted LOX amelanotic melanoma in mice after administration of compound at 94 mg/kg; type: functional, Mus musculus; conditions: route intraperitoneal; how it was run: as §3
[14] = Percent increase in life span of dying mice tested in vivo at 23.5 mg/kg against ip implanted LOX amelanotic melanoma in mice (60-day survivors); type: functional; conditions: Mus musculus, 1440 h, route intraperitoneal; how it was run: as §6
[15] = system: P388; test: Percent increase in life span of dying mice tested in vivo at 47 mg/kg against ip implanted P388 Leukemia in mice; type: functional; conditions: Mus musculus, route intraperitoneal; how it was run: as §1
[16] = Change in tumor cell population in ip implanted LOX amelanotic melanoma in mice after administration of compound at 188 mg/kg; type: functional, Mus musculus; conditions: route intraperitoneal; how it was run: as §3
[17] = Change in tumor cell population in ip implanted LOX amelanotic melanoma in mice after administration of compound at 82 mg/kg; type: functional, Mus musculus; conditions: route intraperitoneal; how it was run: as §3
[18] = system: P388; test: Percent increase in life span of dying mice tested in vivo at 41 mg/kg against ip implanted P388 Leukemia in mice; type: functional; conditions: Mus musculus, route intraperitoneal; how it was run: as §1
[19] = system: P388; test: Change in tumor cell population in ip implanted P388 Leukemia in mice after administration of compound at 20.5 mg/kg; type: functional, Mus musculus; conditions: route intraperitoneal; how it was run: as §4
[20] = Percent increase in life span of dying mice tested in vivo at 164 mg/kg against ip implanted LOX amelanotic melanoma in mice (60-day survivors); type: functional; conditions: Mus musculus, 1440 h, route intraperitoneal; how it was run: as §6
[21] = Percent increase in life span of dying mice tested in vivo at 41 mg/kg against ip implanted LOX amelanotic melanoma in mice (60-day survivors); type: functional; conditions: Mus musculus, 1440 h, route intraperitoneal; how it was run: as §6
[22] = system: P388; test: Percent increase in life span of dying mice tested in vivo at 164 mg/kg against ip implanted P388 Leukemia in mice; type: functional; conditions: Mus musculus, route intraperitoneal; how it was run: as §1
[23] = system: P388; test: Change in tumor cell population in ip implanted P388 Leukemia in mice after administration of compound at 82 mg/kg; type: functional, Mus musculus; conditions: route intraperitoneal; how it was run: as §5
[24] = Change in tumor cell population in ip implanted LOX amelanotic melanoma in mice after administration of compound at 41 mg/kg; type: functional, Mus musculus; conditions: route intraperitoneal; how it was run: as §3
[25] = system: P388; test: Change in tumor cell population in ip implanted P388 Leukemia in mice after administration of compound at 164 mg/kg; type: functional, Mus musculus; conditions: route intraperitoneal; how it was run: as §4
[26] = system: Mus musculus; test: Change in tumor cell population in ip implanted LOX amelanotic melanoma in mice after administration of compound at 328 mg/kg; toxic; type: functional, organism-based; set-up: dose 328 mg/kg; how it was run: as §3
[27] = system: P388; test: Change in tumor cell population in ip implanted P388 Leukemia in mice after administration of compound at 41 mg/kg; type: functional, Mus musculus; conditions: route intraperitoneal; how it was run: as §4
[28] = Percent increase in life span of dying mice tested in vivo at 328 mg/kg against ip implanted LOX amelanotic melanoma in mice (60-day survivors); type: functional; conditions: Mus musculus, 1440 h, route intraperitoneal; how it was run: as §6
[29] = Percent increase in life span of dying mice tested in vivo at 82 mg/kg against ip implanted LOX amelanotic melanoma in mice (60-day survivors); type: functional; conditions: Mus musculus, 1440 h, route intraperitoneal; how it was run: as §2
[30] = Change in tumor cell population in ip implanted LOX amelanotic melanoma in mice after administration of compound at 164 mg/kg; type: functional, Mus musculus; conditions: route intraperitoneal; how it was run: as §3
[31] = system: P388; test: Percent increase in life span of dying mice tested in vivo at 82 mg/kg against ip implanted P388 Leukemia in mice; type: functional; conditions: Mus musculus, route intraperitoneal; how it was run: as §7
[32] = system: P388; test: Percent increase in life span of dying mice tested in vivo at 20.5 mg/kg against ip implanted P388 Leukemia in mice; type: functional; conditions: Mus musculus, route intraperitoneal; how it was run: as §1
[33] = Concentration required to inhibit tumor growth in PSN-1, human pancreatic carcinoma cell line; type: functional
How it was run: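 PSN-1 pancreatic carcinoma cells exposed to compound dissolved in RPMI-1640 plus HEPES at its maximum soluble concentration for 72 h. Read-out by sulforhodamine B colorimetric assay.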

[34] = system: A549; test: Concentration required to inhibit tumor growth in A549, human lung carcinoma (NSCLC) cell line; type: functional, cell-based
How it was run: (§8)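 Cells grown in RPMI 1640 with 5% fetal calf serum, 5% NuSerum IV and 20 mM HEPES, seeded and allowed to adhere overnight. Compound dissolved in RPMI-1640 plus HEPES and tested over a 5 log range (10 concentrations) for 72 h. Read-out by sulforhodamine B assay. Median-effect dose derived by nonlinear regression of the concentration-effect curve.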

[35] = Concentration required to inhibit tumor growth in […], human breast adenocarcinoma cell line; type: functional; how it was run: as §8
[36] = system: HT-29; test: Concentration required to inhibit tumor growth in HT29, human colon adenocarcinoma cell line; type: functional, cell-based; conditions: Homo sapiens, HT-29; how it was run: as §8
[37] = system: L1210 (Mus musculus); test: Concentration required to inhibit tumor growth in L1210, murine lymphocytic leukemia cell line

CNC(=O)OCc1nc(SC(C)C)n(C)c1COC(=O)NC
ILS at 23.5 mg/kg [1]: 25% | ILS at 94 mg/kg [2]: 28% | ILS at 11.8 mg/kg [3]: 31% | KE [4]: 0.7 | KE [5]: 0.6 | KE [6]: 1 | KE [7]: 0.9 | ILS at 188 mg/kg [8]: 45% | KE [9]: 1.3 | ILS at 94 mg/kg [10]: 59% | KE [11]: -1.5 | ILS at 47 mg/kg [12]: 24% | KE [13]: 0.6 | ILS at 23.5 mg/kg [14]: 13% | ILS at 47 mg/kg [15]: 27% | KE [16]: -0.2

CNC(=O)OCc1nc(SSc2nc(COC(=O)NC)c(COC(=O)NC)n2C)n(C)c1COC(=O)NC
KE [17]: 1.8 | ILS at 41 mg/kg [18]: 20% | KE [19]: 1.3 | ILS at 164 mg/kg [20]: -5% | ILS at 41 mg/kg [21]: 3% | ILS at 164 mg/kg [22]: 26% | KE [23]: 1.3 | KE [24]: 1.5 | KE [25]: 0.9 | KE [26]: Toxic | KE [27]: 1.3 | ILS at 328 mg/kg [28]: -69% | ILS at 82 mg/kg [29]: -5% | KE [30]: 1.8 | ILS at 82 mg/kg [31]: 17% | ILS at 20.5 mg/kg [32]: 17%

CNC(=O)OCc1nc2n(c1COC(=O)NC)CCS2
IC50 [33]: 118 µM | IC50 [34]: 190 µM | IC50 [35]: 147 µM | IC50 [36]: 108 µM | IC50 [37]: 11 µM

CNC(=O)OCc1nc(Sc2ccccc2)n(C)c1COC(=O)NC
IC50 [33]: > 100 µM | IC50 [34]: > 100 µM | IC50 [35]: > 100 µM | IC50 [36]: > 100 µM | IC50 [37]: > 100 µM
